Consider six molecules from paper PMC11130662 (Heliyon, 2024).

Series [1] deals with E. granulosus protoscoleces. Description: Protoscolicidal. The class given is cell-based. Conditions: Echinococcus granulosus; for IC50: read-out: IC50 protoscolicidal activity; for viability at 25 µg/mL / viability at 50 µg/mL / viability at 75 µg/mL / viability at 100 µg/mL / viability at 125 µg/mL: read-out: viability of protoscoleces. A digest of the protocol:
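Protoscoleces came from hydatid cysts of naturally infected sheep, settled without centrifugation, washed three times in HBSS, and cultured in RPMI 1640 (12 mM HEPES, glutamine, antibiotics, amphotericin B, 10 % FCS, glucose). Within 10 days, ~500 protoscoleces in 20 ml medium received test compound at 25–125 µg/ml; DMSO control. Viability was scored by motility and 0.1 % trypan blue exclusion in 10 random fields (10X). Triplicate; IC50 by nonlinear regression.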

The subject of series [2] is HepG2 cells. The series is described as follows: In-vitro cytotoxicity MTT assay on HepG2 cell line. Type of series: cell-based, human. The note with it: 125 μg/ml, third day. The essentials: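 HepG2 monolayers in phenol-red-free DMEM with 10 % FCS, penicillin and streptomycin, grown 48 h at 37 °C/5 % CO2 to confluency. Test compound in DMSO at 25, 50, 75, 100, 125 µg; medium-only negative control with matched DMSO. After 48 h at 37 °C, MTT (5 mg/mL) added for 4 h, then DMSO-dissolved formazan read at 570/655 nm. Triplicate; viability relative to untreated cells.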
(Tetrazolium assays rely on reduction of a dye to a coloured formazan, in cell work by metabolically active cells.)

The test system of series [3] is protoscoleces and metacestodes of Echinococcus granulosus. The note with it: cited from earlier work.

The structures appear in SMILES notation. ≈ marks a conversion by molar mass, not a printed value.

For `Cc1ccc(NC(=O)c2cc([N+](=O)[O-])cc([N+](=O)[O-])c2)cc1` [Compound 6, 3,5-dinitro-N-p-tolylbenzamide], in series [1], the half-maximal inhibitory concentration (IC50) stood at 77 µg/mL (≈ 256 µM), the viability at 25 µg/mL turned out to be 72.6%, the viability at 50 µg/mL came out at 66.6% and the viability at 75 µg/mL was determined as 53.6%. In addition, in series [1], the viability at 100 µg/mL is 43% and the viability at 125 µg/mL was found to be 32.3%. Moreover, in series [2], the “cell survival rate of HepG2” value is reported as 36%.
Consider `Cc1ccc(NC(=O)c2cccc3ccccc23)cc1` [Compound 10, N-p-tolyl-1-naphthamide], for which, in series [1], the IC50 came to 29.5 µg/mL (≈ 113 µM), the viability at 25 µg/mL worked out at 47.3%, the viability at 50 µg/mL is 20% and the viability at 75 µg/mL came out at 10.3%. For the same molecule, in series [1], the viability at 100 µg/mL worked out at 0% and the viability at 125 µg/mL was 0%. Further, the “cell survival rate of HepG2” value in series [2] is listed as 40%.
In the case of `Cc1ccc(NC(=O)c2ccc(OC(F)(F)F)cc2)cc1` [Compound 16, N-p-tolyl-4-(trifluoromethoxy)benzamide], in series [1], the IC50 is 66.5 µg/mL (≈ 225 µM), the viability at 25 µg/mL was 72.6%, the viability at 50 µg/mL came out at 62.6% and the viability at 75 µg/mL is 45.3%. In series [1], the viability at 100 µg/mL was found to be 39.6% and the viability at 125 µg/mL was found to be 30%. In addition, the “cell survival rate of HepG2” value in series [2] is given as 38%.
Consider `CCCCCc1ccc(C(=O)Nc2ccc(C)cc2)cc1` [Compound 18, 4-pentyl-N-p-tolylbenzamide], for which, in series [1], the IC50 amounted to 45 µg/mL (≈ 160 µM), the viability at 25 µg/mL turned out to be 63.3%, the viability at 50 µg/mL stood at 49.6% and the viability at 75 µg/mL stood at 38.3%. In series [1], the viability at 100 µg/mL was 29% and the viability at 125 µg/mL was 21%. The “cell survival rate of HepG2” value in series [2] is given as “approximately 54%”.
Consider `Cc1ccc(NC(=O)c2c(F)c(F)c(F)c(F)c2F)cc1` [Compound 20, 2,3,4,5,6-pentafluoro-N-p-tolylbenzamide], for which, in series [1], the IC50 worked out at 39.5 µg/mL (≈ 131 µM), the viability at 25 µg/mL was determined as 54.3%, the viability at 50 µg/mL turned out to be 50.6% and the viability at 75 µg/mL worked out at 18.3%. In series [1], the viability at 100 µg/mL is 9.6% and the viability at 125 µg/mL was determined as 0%. The “cell survival rate of HepG2” value in series [2] is reported as 32%.
In the case of `CC(=O)Oc1ccccc1C(=O)Nc1ncc([N+](=O)[O-])s1` [Nitazoxanide], the antiechinococcal activity result in series [3] is given as “potent antiechinococcal activity”.

For orientation: IC50 means the concentration needed to halve the response being measured. By viability is commonly meant the share of living cells, or the viability signal relative to a control.
